# Source: ChEMBL document CHEMBL1134379, “Covalently induced activation of the delta opioid receptor by a fluorogenic affinity label, 7'-(phthalaldehydecarboxamido)naltrindole (PNTI)” (J Med Chem, 2001)
# How the values were obtained:
# [1] = molecular target: T1, Delta-type opioid receptor (Homo sapiens, UniProt P41143); experiment: Irreversible binding to delta receptor after pretreatment with naloxone (1 uM) at 20 nM of the compound.
# [2] = molecular target: T1, Delta-type opioid receptor; experiment: Irreversible binding to delta receptor before pretreatment with naloxone (1 uM) at 1 uM
# [3] = molecular target: T1, Delta-type opioid receptor; experiment: Irreversible binding to delta receptor before pretreatment with naloxone (1 uM) at 20 nM of the compound.
# [4] = molecular target: T1, Delta-type opioid receptor; experiment: Binding affinity towards delta-opioid receptor from CHO cells; type: cell-based, Cricetulus griseus
# [5] = molecular target: Kappa-type opioid receptor (Homo sapiens, UniProt P41145); experiment: Binding affinity towards opioid receptor kappa 1 from CHO cells; type: cell-based, Cricetulus griseus
# [6] = molecular target: T1, Delta-type opioid receptor; experiment: Irreversible binding to delta receptor after pretreatment with naloxone (1 uM) at 1 uM of the compound.
# [7] = molecular target: Mu-type opioid receptor (Homo sapiens, UniProt P35372); experiment: Binding affinity towards mu-opioid receptor from CHO cells; type: cell-based, Cricetulus griseus
# [8] = species on record: Mus musculus; experiment: Agonist activity in mouse vas deferens (MVD) assay.; type: functional, organism-based
# Method in brief: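 Electrically stimulated mouse vas deferens preparation. The compound's inhibition of the twitch was measured and the IC50 was derived from the concentration–effect curve.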
# [9] = system: Mus musculus; experiment: Antinociceptive activity by mouse tail-flick antinociceptive assay after icv administration in mouse.; type: functional
# [10] = molecular target: T1, Delta-type opioid receptor; experiment: Irreversible binding to delta receptor before pretreatment with naloxone (1 uM) at 1 uM of the compound.
# T1 sequence (P41143 whole entry): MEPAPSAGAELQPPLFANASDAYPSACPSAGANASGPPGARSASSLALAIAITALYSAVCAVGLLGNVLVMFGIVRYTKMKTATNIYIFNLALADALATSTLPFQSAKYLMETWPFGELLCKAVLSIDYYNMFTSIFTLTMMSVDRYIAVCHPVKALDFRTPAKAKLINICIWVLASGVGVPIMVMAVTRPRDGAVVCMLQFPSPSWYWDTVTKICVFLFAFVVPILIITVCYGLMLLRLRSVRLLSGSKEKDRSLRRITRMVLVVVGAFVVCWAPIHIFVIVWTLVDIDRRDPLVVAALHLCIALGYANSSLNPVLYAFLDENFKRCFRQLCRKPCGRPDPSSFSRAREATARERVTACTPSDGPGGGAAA
# Sequence of Kappa-type opioid receptor (P41145 whole entry): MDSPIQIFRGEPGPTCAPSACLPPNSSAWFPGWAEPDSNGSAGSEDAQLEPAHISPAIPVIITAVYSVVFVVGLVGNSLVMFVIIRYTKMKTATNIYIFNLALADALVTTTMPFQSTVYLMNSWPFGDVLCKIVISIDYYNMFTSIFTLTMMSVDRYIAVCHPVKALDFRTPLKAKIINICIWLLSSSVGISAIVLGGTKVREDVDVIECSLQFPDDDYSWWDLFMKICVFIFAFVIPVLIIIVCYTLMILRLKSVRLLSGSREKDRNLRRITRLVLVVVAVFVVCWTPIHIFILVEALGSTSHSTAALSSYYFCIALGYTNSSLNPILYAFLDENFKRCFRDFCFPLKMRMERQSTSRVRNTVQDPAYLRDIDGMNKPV
# Sequence of Mu-type opioid receptor (P35372 whole entry): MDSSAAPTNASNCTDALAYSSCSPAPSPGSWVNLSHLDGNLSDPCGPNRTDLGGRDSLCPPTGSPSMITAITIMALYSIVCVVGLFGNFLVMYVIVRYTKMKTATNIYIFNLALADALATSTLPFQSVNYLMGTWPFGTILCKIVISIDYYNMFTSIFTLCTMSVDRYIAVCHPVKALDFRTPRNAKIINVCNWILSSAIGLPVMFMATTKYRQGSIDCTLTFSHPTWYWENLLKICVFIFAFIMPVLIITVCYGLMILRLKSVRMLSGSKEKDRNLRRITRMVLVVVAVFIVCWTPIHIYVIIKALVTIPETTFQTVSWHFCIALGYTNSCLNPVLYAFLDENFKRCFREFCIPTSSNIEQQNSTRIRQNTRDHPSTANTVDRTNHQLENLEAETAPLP
SMILES,Binding [1],Binding [2],Binding [3],Ki [4],Ki [5],Binding [6],Ki [7],IC50 [8],ED50 [9],Binding [10]
O=Cc1ccc(C(=O)Nc2cccc3c4c([nH]c23)C2Oc3c(O)ccc5c3[C@@]23CCN(CC2CC2)[C@H](C5)[C@]3(O)C4)cc1C=O (stereo partly drawn),28%,3%,30%,1.9 nM,20.1 nM,10%,14.9 nM,0.12 nM,2.06 nM,
O=C(Nc1cccc2c3c([nH]c12)C1Oc2c(O)ccc4c2[C@@]12CCN(CC1CC1)[C@H](C4)[C@]2(O)C3)c1ccccc1 (stereo partly drawn),70%,,42%,,,20%,,,,7%
